Test results from ChEMBL document CHEMBL1123325, “Isomer-dependent cytostatic activity of bis(1-aziridinyl)cyclophosphazenes” (1986).

Key:
Format in all cases: functional
L5178Y = assay: In vitro lowest active dose (LAD) in L5178Y mouse lymphoma cells
L1210 [1] = assay: In vitro inhibition dose (cytostatic activity) in L1210 mouse leukemia cells
Mus musculus [2] = assay: Compound was tested for percent median survival time of drug-treated mice over that of untreated control mice at dose of 35 mg/kg
How it was run: (§1)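 10^5 L1210 leukemia cells from in vitro suspension culture were injected into male (BALB/c × DBA/2)F1 (CDF1) mice as intraperitoneal leukemia. Dosing began 24 h later, with 5 mice per dose and 10 untreated controls. Survival times were recorded. The value is the median survival time of treated mice as a percent of untreated controls (T/C%), with 60-day long-term survivors noted.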

L1210 [3] = assay: Tested in vivo for 50% lethal dose in L1210 mouse leukemia cells
Mus musculus [4] = assay: Tested for percent median survival time of drug-treated mice over that of untreated control mice at dose of 40 mg/kg; how it was run: as §1
Mus musculus [5] = assay: Tested for percent median survival time of drug-treated mice over that of untreated control mice at dose of 200 mg/kg; how it was run: as §1
Mus musculus [6] = assay: Compound was tested for percent median survival time of drug-treated mice over that of untreated control mice at dose of 90 mg/kg; how it was run: as §1
Mus musculus [7] = assay: Compound was tested for percent median survival time of drug-treated mice over that of untreated control mice at dose of 110 mg/kg; how it was run: as §1
Mus musculus [8] = assay: Compound was tested for percent median survival time of drug-treated mice over that of untreated control mice at dose of 60 mg/kg; how it was run: as §1
Mus musculus [9] = assay: Compound was tested for percent median survival time of drug-treated mice over that of untreated control mice at dose of 80 mg/kg; how it was run: as §1
Mus musculus [10] = assay: Compound was tested for percent median survival time of drug-treated mice over that of untreated control mice at dose of 160 mg/kg; how it was run: as §1
Mus musculus [11] = assay: Compound was tested for percent median survival time of drug-treated mice over that of untreated control mice at dose of 300 mg/kg; how it was run: as §1
Mus musculus [12] = assay: Compound was tested for percent median survival time of drug-treated mice over that of untreated control mice at dose of 350 mg/kg; how it was run: as §1
Mus musculus [13] = assay: Compound was tested for percent median survival time of drug-treated mice over that of untreated control mice at dose of 900 mg/kg; how it was run: as §1
Mus musculus [14] = assay: Compound was tested for percent median survival time of drug-treated mice over that of untreated control mice at dose of 600 mg/kg; how it was run: as §1
Mus musculus [15] = assay: Compound was tested for percent median survival time of drug-treated mice over that of untreated control mice at dose of 30 mg/kg; how it was run: as §1
Mus musculus [16] = assay: Compound was tested for percent median survival time of drug-treated mice over that of untreated control mice at dose of 50 mg/kg; how it was run: as §1
Mus musculus [17] = assay: Compound was tested for percent median survival time of drug-treated mice over that of untreated control mice at dose of 150 mg/kg; how it was run: as §1
Mus musculus [18] = assay: Compound was tested for percent median survival time of drug-treated mice over that of untreated control mice at dose of 120 mg/kg; how it was run: as §1
Mus musculus [19] = assay: Compound was tested for percent median survival time of drug-treated mice over that of untreated control mice at dose of 20 mg/kg; how it was run: as §1
Mus musculus [20] = assay: Compound was tested for percent median survival time of drug-treated mice over that of untreated control mice at dose of 70 mg/kg; how it was run: as §1
Mus musculus [21] = assay: Compound was tested for percent median survival time of drug-treated mice over that of untreated control mice at dose of 400 mg/kg; how it was run: as §1
Mus musculus [22] = assay: Compound was tested for percent median survival time of drug-treated mice over that of untreated control mice at dose of 800 mg/kg; how it was run: as §1
Mus musculus [23] = assay: Compound was tested for percent median survival time of drug-treated mice over that of untreated control mice at dose of 100 mg/kg; how it was run: as §1
Mus musculus [24] = assay: Compound was tested for percent median survival time of drug-treated mice over that of untreated control mice at dose of 180 mg/kg; how it was run: as §1
Mus musculus [25] = assay: Compound was tested for percent median survival time of drug-treated mice over that of untreated control mice at dose of 140 mg/kg; how it was run: as §1
Mus musculus [26] = assay: Compound was tested for percent median survival time of drug-treated mice over that of untreated control mice at dose of 175 mg/kg; how it was run: as §1

Row | SMILES | LAD (L5178Y) [M l-1] | ID50 (L1210 [1]) [M l-1] | LD50 (L1210 [3]) [mg/kg] | other results
1 | CN(C)P1(N(C)C)=NP(N(C)C)(N(C)C)=NP(N2CC2)(N2CC2)=N1 | 2e-05 | 1.95e-05 |  | 
2 | CNP1(N2CC2)=NP(N2CC2)(N2CC2)=NP(N2CC2)(N2CC2)=N1 (configuration not stated) |  | 1.2e-06 | 45 | T/C (Mus musculus [2]): 188%; T/C (Mus musculus [4]): 188%
3 | C1CCN(P2(N3CCCCC3)=NP(N3CC3)(N3CC3)=NP(N3CC3)(N3CC3)=N2)CC1 |  | 3.6e-06 | 250 | T/C (Mus musculus [5]): 156%
4 | C1CCN([P@@]2(N3CC3)=NP(N3CC3)(N3CC3)=N[P@@](N3CCCCC3)(N3CC3)=N2)CC1 |  | 2.1e-06 | 140 | T/C (Mus musculus [6]): 167%; T/C (Mus musculus [7]): 189%
5 | CNP1(NC)=N[P@](NC)(N2CC2)=N[P@](NC)(N2CC2)=N1 | 1e-06 | 5e-06 | 70 | T/C (Mus musculus [8]): 275%; T/C (Mus musculus [9]): 175%; T/C (Mus musculus [4]): 250%
6 | C1CCN(P2(N3CCCC3)=NP(N3CC3)(N3CC3)=NP(N3CC3)(N3CC3)=N2)C1 |  | 2.7e-06 | 220 | T/C (Mus musculus [10]): 178%; T/C (Mus musculus [5]): 211%
7 | C1CN(P2(N3CCOCC3)=NP(N3CC3)(N3CC3)=NP(N3CC3)(N3CC3)=N2)CCO1 |  | 5.8e-06 | 400 | T/C (Mus musculus [11]): 175%; T/C (Mus musculus [12]): 200%
8 | C1CN([P@@]2(N3CC3)=NP(N3CC3)(N3CC3)=N[P@@](N3CCOCC3)(N3CC3)=N2)CCO1 |  | 4.7e-06 | 250 | T/C (Mus musculus [10]): 213%; T/C (Mus musculus [5]): 200%
9 | C1CN(P2(N3CCOCC3)=N[P@](N3CCOCC3)(N3CC3)=N[P@@](N3CCOCC3)(N3CC3)=N2)CCO1 | 3e-05 | 2.47e-05 | 800 | T/C (Mus musculus [13]): 163%; T/C (Mus musculus [14]): 163%
10 | CN[P@@]1(N)=NP(N2CC2)(N2CC2)=N[P@](N)(NC)=N1 | 8e-06 | 5.05e-05 |  | 
11 | C1CN(P2(N3CCOCC3)=N[P@](N3CCOCC3)(N3CC3)=N[P@](N3CCOCC3)(N3CC3)=N2)CCO1 | 6e-05 | 3.35e-05 |  | 
12 | CN(C)P1(N(C)C)=NP(N(C)C)(N(C)C)=NP(N(C)C)(N2CC2)=NP(N(C)C)(N(C)C)=N1 (configuration not stated) | 6.4e-05 | 1.21e-05 |  | 
13 | CNP1(NC)=NP(NC)(NC)=NP(NC)(N2CC2)=N1 (configuration not stated) | 0.0002 | >0.00025 | 800 | T/C (Mus musculus [13]): 225%; T/C (Mus musculus [14]): 175%
14 | CN(C)P1(N(C)C)=NP(N(C)C)(N(C)C)=NP(N2CC2)(N2CC2)=NP(N(C)C)(N(C)C)=N1 | 2e-06 | 1.19e-05 |  | 
15 | C1CN(P2(N3CCOCC3)=NP(N3CCOCC3)(N3CCOCC3)=NP(N3CC3)(N3CC3)=N2)CCO1 | 0.00012 | 0.00013 |  | 
16 | CNP1(NC)=N[P@@](NC)(N2CC2)=N[P@](NC)(N2CC2)=N1 | 1e-06 | 3.3e-06 | 50 | T/C (Mus musculus [15]): 200%; T/C (Mus musculus [16]): 289%; T/C (Mus musculus [4]): 222%
17 | CN(C)P1(N(C)C)=N[P@](N(C)C)(N2CC2)=N[P@](N(C)C)(N2CC2)=N1 | 5e-07 | 7.3e-06 |  | 
18 | CNP1(NC)=N[P@@](NC)(N2CC2)=NP(NC)(NC)=N[P@@](NC)(N2CC2)=N1 | 5e-07 | 4.6e-06 | 200 | T/C (Mus musculus [5]): 213%; T/C (Mus musculus [17]): 200%
19 | C1CCN(P2(N3CCCC3)=NP(N3CCCC3)(N3CCCC3)=NP(N3CCCC3)(N3CC3)=N2)C1 (configuration not stated) | 1.2e-05 | 4.43e-05 |  | 

Row | SMILES | LAD (L5178Y) [M l-1] | ID50 (L1210 [1]) [M l-1] | LD50 (L1210 [3]) [mg/kg] | other results
20 | C1CCN(P2(N3CCCC3)=NP(N3CCCC3)(N3CCCC3)=NP(N3CC3)(N3CC3)=N2)C1 | 4e-06 | 1.86e-05 |  | 
21 | CNP1(NC)=NP(NC)(NC)=NP(NC)(N2CC2)=NP(NC)(NC)=N1 (configuration not stated) | 0.00015 | 5.69e-05 |  | 
22 | CN(C)P1(N(C)C)=N[P@](N(C)C)(N2CC2)=NP(N(C)C)(N(C)C)=N[P@@](N(C)C)(N2CC2)=N1 | 1e-06 | 7.5e-06 | 150 | T/C (Mus musculus [10]): <100%; T/C (Mus musculus [18]): 125%
23 | C1CCN(P2(N3CCCC3)=N[P@@](N3CCCC3)(N3CC3)=N[P@](N3CCCC3)(N3CC3)=N2)C1 | 1e-06 | 4.8e-06 |  | 
24 | C1CN1P1(N2CC2)=NP(N2CC2)(N2CC2)=NP(N2CC2)(N2CC2)=N1 |  | 2e-06 | 50 | T/C (Mus musculus [19]): 200%; T/C (Mus musculus [4]): 163%
25 | C1CCN(P2(N3CCCC3)=N[P@](N3CCCC3)(N3CC3)=N[P@](N3CCCC3)(N3CC3)=N2)C1 | 1e-06 | 6.7e-06 |  | 
26 | C1CCN(P2(N3CC3)=NP(N3CC3)(N3CC3)=NP(N3CC3)(N3CC3)=N2)CC1 (configuration not stated) |  | 1.5e-06 | 80 | T/C (Mus musculus [8]): 175%; T/C (Mus musculus [20]): 213%
27 | CNP1(NC)=NP(NC)(NC)=NP(N2CC2)(N2CC2)=N1 | 8e-06 | 2.78e-05 | 600 | T/C (Mus musculus [21]): 163%; T/C (Mus musculus [22]): 188%; T/C (Mus musculus [14]): 150%
28 | CCOC(=O)CNP1(NCC(=O)OCC)=NP(N2CC2)(N2CC2)=NP(N2CC2)(N2CC2)=N1 |  | 7.2e-06 | 170 | T/C (Mus musculus [17]): <100%; T/C (Mus musculus [18]): 125%
29 | CN(C)P1(N(C)C)=NP(N(C)C)(N(C)C)=NP(N(C)C)(N2CC2)=N1 (configuration not stated) | >0.0003 | >0.00025 |  | 
30 | CNP1(NC)=NP(NC)(NC)=NP(N2CC2)(N2CC2)=NP(NC)(NC)=N1 | 1.8e-05 | 6.5e-06 |  | 
31 | CN(C)P1(N(C)C)=N[P@](N(C)C)(N2CC2)=NP(N(C)C)(N(C)C)=N[P@](N(C)C)(N2CC2)=N1 | 4e-06 | 5.5e-06 |  | 
32 | CNP1(NC)=NP(NC)(NC)=N[P@@](NC)(N2CC2)=N[P@](NC)(N2CC2)=N1 | 2e-06 | 1.8e-06 | 100 | T/C (Mus musculus [23]): 213%; T/C (Mus musculus [8]): 275%; T/C (Mus musculus [9]): 263%; T/C (Mus musculus [4]): 238%
33 | CNP1(NC)=N[P@](NC)(N2CC2)=NP(NC)(NC)=N[P@@](NC)(N2CC2)=N1 | 5e-07 | 4.6e-06 | 200 | T/C (Mus musculus [23]): 244%; T/C (Mus musculus [24]): 311%; T/C (Mus musculus [25]): 333%; T/C (Mus musculus [20]): 289%
34 | CN(C)P1(N(C)C)=NP(N(C)C)(N(C)C)=N[P@@](N(C)C)(N2CC2)=N[P@](N(C)C)(N2CC2)=N1 | 2e-06 | 6.6e-06 |  | 
35 | C1CN(P2(N3CCOCC3)=NP(N3CCOCC3)(N3CCOCC3)=NP(N3CCOCC3)(N3CC3)=N2)CCO1 (configuration not stated) | >0.0003 | >0.00025 |  | 
36 | O=S1(N2CC2)=NP(N2CC2)(N2CC2)=NP(N2CC2)(N2CC2)=N1 (configuration not stated) |  | 1.06e-05 | 250 | T/C (Mus musculus [5]): 163%; T/C (Mus musculus [26]): 188%
37 | CN(C)P1(N(C)C)=N[P@@](N(C)C)(N2CC2)=N[P@](N(C)C)(N2CC2)=N1 | 5e-07 | 2.9e-06 |  | 
